Columns and labels:
[1] = species on record: Bos taurus; assay: Inhibition of calf thymus topoisomerase 1-mediated supercoiled plasmid DNA relaxation at 0.2 uM
In short: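 Calf thymus TOP1 relaxation of 0.5 µg pBR322 in 20 µL buffer (20 mM Tris pH 7.5, 0.1 mM EDTA, 10 mM MgCl2, 50 µg/mL acetylated BSA, 100 mM KCl), compound from DMSO. Started by adding DNA, 30 min at 37 °C, stopped with loading buffer. 1% agarose gel in Tris-borate/EDTA at 5 V/cm, ethidium bromide stain. Supercoiled DNA quantified densitometrically.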

[2] = test system: NCI-H460; assay: Cytotoxicity against human NCI-H460 cells after 2 days by MTT assay; assay type: functional, cell-based; details: NCI-H460, 48 h
In short: (§1)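 Cells grown in RPMI-1640 with 10% FBS, penicillin 100 U/mL and streptomycin 100 µg/mL at 37 °C, 5% CO2, passage 3–6. Exponential-phase cells seeded at 5 × 10⁴–1 × 10⁵ cells/ml, grown overnight, then exposed for 2 days to compounds predissolved in DMSO at selected concentrations. Viability read by MTT.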

[3] = test system: HL-60; assay: Cytotoxicity against human HL60 cells after 2 days by MTT assay; assay type: functional, cell-based; details: HL-60, 48 h; in short: as §1
[4] = Cytotoxicity against human GLC82 cells after 2 days by MTT assay; assay type: functional, cell-based; details: GLC82, 48 h; in short: as §1
[5] = test system: MCF7; assay: Cytotoxicity against human MCF7 cells after 2 days by MTT assay; assay type: functional, cell-based; details: MCF7, 48 h; in short: as §1
[6] = species on record: Bos taurus; assay: Inhibition of calf thymus topoisomerase 1-mediated supercoiled plasmid DNA relaxation at 125 uM

For CCOC(=O)c1c2c(n3cccc(Cl)c13)C(=O)c1ncccc1C2=O, which inhibition [1] is on record?
The inhibition was 5.8%.

What about the IC50 [2] of the same compound?
Its IC50 is 2.1 µM.

And the IC50 [3]?
The IC50 was 6.52 µM.

What about the IC50 [4] of the same compound?
Its IC50 is less than 0.25 µM.

What about the IC50 [5] of the same compound?
Its IC50 is 7.37 µM.

What about the inhibition [6] of the same compound?
The inhibition was 100%.

With CC(=O)c1c2c(n3cccc(Cl)c13)C(=O)c1cccnc1C2=O as the compound, how does the IC50 [2] read?
Its IC50 is 1.5 µM.

What about the IC50 [3] of the same compound?
The IC50 was 2.2 µM.

What about the IC50 [4] of the same compound?
Its IC50 is 16.1 µM.

What about the IC50 [5] of the same compound?
Its IC50 is 16.1 µM.

Which IC50 [3] does the source give for CCOC(=O)c1c2c(n3cccc(C)c13)C(=O)c1cccnc1C2=O here?
The IC50 was 11.7 µM.

What about the IC50 [4] of the same compound?
The IC50 was 9.27 µM.

What about the IC50 [5] of the same compound?
The IC50 was greater than 25 µM.

Which IC50 [2] does the source give for Cc1c2c(n3ccccc13)C(=O)c1ncccc1C2=O here?
The IC50 was 12.2 µM.

And the IC50 [3]?
The IC50 was 12.5 µM.

And the IC50 [4]?
The IC50 was 14.2 µM.

And the IC50 [5]?
The IC50 was greater than 25 µM.

With CCOC(=O)c1c2c(n3cccc(F)c13)C(=O)c1ncccc1C2=O as the compound, how does the IC50 [2] read?
Its IC50 is less than 0.25 µM.

What about the IC50 [3] of the same compound?
The IC50 was 1.37 µM.

And the IC50 [4]?
The IC50 was less than 0.25 µM.

What about the IC50 [5] of the same compound?
Its IC50 is 7.01 µM.

Which IC50 [2] does the source give for CC(=O)c1c2c(n3ccccc13)C(=O)c1ncccc1C2=O here?
Its IC50 is less than 0.25 µM.

What about the IC50 [3] of the same compound?
The IC50 was 0.86 µM.

What about the IC50 [4] of the same compound?
The IC50 was less than 0.25 µM.

What about the IC50 [5] of the same compound?
Its IC50 is 7.92 µM.

Which IC50 [2] does the source give for CC(=O)c1c2c(n3cccc(Cl)c13)C(=O)c1ncccc1C2=O here?
The IC50 was 0.23 µM.

What about the IC50 [3] of the same compound?
Its IC50 is 0.19 µM.

What about the IC50 [4] of the same compound?
The IC50 was 6.85 µM.

What about the IC50 [5] of the same compound?
Its IC50 is 7.83 µM.

With CCOC(=O)c1c2c(n3ccccc13)C(=O)c1ncccc1C2=O as the compound, how does the IC50 [2] read?
Its IC50 is less than 0.25 µM.

What about the IC50 [3] of the same compound?
The IC50 was 0.88 µM.

What about the IC50 [4] of the same compound?
Its IC50 is less than 0.25 µM.

And the IC50 [5]?
Its IC50 is 0.96 µM.

Which IC50 [2] does the source give for CC(=O)c1c2c(n3cccc(O)c13)C(=O)c1cccnc1C2=O here?
Its IC50 is greater than 25 µM.

And the IC50 [3]?
The IC50 was greater than 25 µM.

What about the IC50 [4] of the same compound?
Its IC50 is 16.3 µM.

Which IC50 [3] does the source give for CCOC(=O)c1c2c(n3cccc(C)c13)C(=O)c1ncccc1C2=O here?
The IC50 was 0.22 µM.

What about the IC50 [4] of the same compound?
The IC50 was 1.83 µM.

And the IC50 [5]?
The IC50 was 14.5 µM.

For CC(=O)c1c2c(n3cccc(Br)c13)C(=O)c1ncccc1C2=O, which IC50 [2] is on record?
The IC50 was 2.15 µM.

And the IC50 [3]?
Its IC50 is 0.21 µM.

And the IC50 [4]?
The IC50 was 2.01 µM.

And the IC50 [5]?
The IC50 was 11.7 µM.

Which inhibition [6] does the source give for CC[C@@]1(O)C(=O)OCc2c1cc1n(c2=O)Cc2cc3ccccc3nc2-1 here?
Its inhibition is 81.3%.

For Cc1c2c(n3ccccc13)C(=O)c1cccnc1C2=O, which IC50 [2] is on record?
Its IC50 is greater than 25 µM.

And the IC50 [3]?
The IC50 was greater than 25 µM.

What about the IC50 [4] of the same compound?
Its IC50 is 21.5 µM.

What about the IC50 [5] of the same compound?
The IC50 was greater than 25 µM.

Which IC50 [2] does the source give for CCOC(=O)c1c2c(n3cccc(F)c13)C(=O)c1cccnc1C2=O here?
The IC50 was 1.2 µM.

And the IC50 [3]?
The IC50 was 5.51 µM.

What about the IC50 [4] of the same compound?
The IC50 was 1.7 µM.

And the IC50 [5]?
The IC50 was 6.2 µM.

With CC(=O)c1c2c(n3ccccc13)C(=O)c1cccnc1C2=O as the compound, how does the IC50 [2] read?
Its IC50 is 1.4 µM.

What about the IC50 [3] of the same compound?
The IC50 was 14.7 µM.

And the IC50 [4]?
The IC50 was 1.9 µM.

And the IC50 [5]?
Its IC50 is 12.7 µM.

Which IC50 [2] does the source give for CCOC(=O)c1c2c(n3cccc(N)c13)C(=O)c1cccnc1C2=O here?
The IC50 was 19 µM.

What about the IC50 [3] of the same compound?
Its IC50 is greater than 25 µM.

And the IC50 [4]?
Its IC50 is 23.5 µM.

What about the IC50 [5] of the same compound?
Its IC50 is greater than 25 µM.

Which IC50 [2] does the source give for O=C1c2cccnc2C(=O)c2c1cc1ccccn21 here?
Its IC50 is 15.6 µM.

And the IC50 [3]?
Its IC50 is 17 µM.

What about the IC50 [4] of the same compound?
The IC50 was 11.5 µM.

And the IC50 [5]?
The IC50 was greater than 25 µM.

Which IC50 [2] does the source give for CC(=O)c1c2c(n3cccc(N)c13)C(=O)c1ncccc1C2=O here?
Its IC50 is greater than 25 µM.

What about the IC50 [3] of the same compound?
Its IC50 is 22.3 µM.

What about the IC50 [4] of the same compound?
Its IC50 is 12.2 µM.

What about the IC50 [5] of the same compound?
Its IC50 is greater than 25 µM.

For CCOC(=O)c1c2c(n3cccc(Cl)c13)C(=O)c1cccnc1C2=O, which IC50 [2] is on record?
Its IC50 is 2.2 µM.

And the IC50 [3]?
Its IC50 is 15.4 µM.

And the IC50 [4]?
The IC50 was 9.73 µM.

What about the IC50 [5] of the same compound?
Its IC50 is 19.9 µM.

Which IC50 [2] does the source give for CC(=O)c1c2c(n3cccc(N)c13)C(=O)c1cccnc1C2=O here?
Its IC50 is 10.3 µM.

What about the IC50 [3] of the same compound?
The IC50 was 15.8 µM.

What about the IC50 [4] of the same compound?
The IC50 was 10.3 µM.

What about the IC50 [5] of the same compound?
The IC50 was greater than 25 µM.

Which IC50 [2] does the source give for CC(=O)c1c2c(n3cccc(Br)c13)C(=O)c1cccnc1C2=O here?
Its IC50 is 0.2 µM.

What about the IC50 [3] of the same compound?
Its IC50 is 1.56 µM.

And the IC50 [4]?
Its IC50 is 4.68 µM.

And the IC50 [5]?
The IC50 was 12.4 µM.

What does the source list for CCOC(=O)c1c2c(n3cccc(O)c13)C(=O)c1ncccc1C2=O?
IC50 [2]: > 25 µM; IC50 [3]: > 25 µM; IC50 [4]: 7.2 µM; IC50 [5]: > 25 µM

Which IC50 [2] does the source give for CC(=O)c1c2c(n3cccc(O)c13)C(=O)c1ncccc1C2=O here?
The IC50 was 24.9 µM.

And the IC50 [3]?
The IC50 was greater than 25 µM.

And the IC50 [4]?
The IC50 was 19.5 µM.

And the IC50 [5]?
The IC50 was 17.6 µM.

For CCOC(=O)c1c2c(n3cccc(O)c13)C(=O)c1cccnc1C2=O, which IC50 [2] is on record?
Its IC50 is 23.3 µM.

And the IC50 [3]?
Its IC50 is greater than 25 µM.

What about the IC50 [4] of the same compound?
The IC50 was 23.8 µM.

And the IC50 [5]?
Its IC50 is greater than 25 µM.

Which IC50 [2] does the source give for CCOC(=O)c1c2c(n3cccc(Br)c13)C(=O)c1ncccc1C2=O here?
The IC50 was 2 µM.

And the IC50 [3]?
Its IC50 is 9.32 µM.

What about the IC50 [4] of the same compound?
The IC50 was less than 0.25 µM.

What about the IC50 [5] of the same compound?
Its IC50 is 10.3 µM.

For O=C1c2cc3ccccn3c2C(=O)c2cccnc21, which IC50 [2] is on record?
The IC50 was 12.3 µM.

What about the IC50 [3] of the same compound?
The IC50 was 14.7 µM.

And the IC50 [4]?
The IC50 was 16.7 µM.

And the IC50 [5]?
Its IC50 is 20.2 µM.

What does the source list for CCOC(=O)c1c2c(n3ccccc13)C(=O)c1cccnc1C2=O?
IC50 [2]: 1.9 µM; IC50 [3]: 14.5 µM; IC50 [4]: 2.4 µM; IC50 [5]: 6.38 µM

With CC(=O)c1c2c(n3cccc(F)c13)C(=O)c1cccnc1C2=O as the compound, how does the IC50 [2] read?
The IC50 was 6.75 µM.

And the IC50 [3]?
Its IC50 is 1.39 µM.

What about the IC50 [4] of the same compound?
Its IC50 is 12.7 µM.

What about the IC50 [5] of the same compound?
The IC50 was 9.28 µM.

What does the source list for CCOC(=O)c1c2c(n3ccccc13)C(=O)c1ccccc1C2=O?
IC50 [3]: > 25 µM; IC50 [4]: > 25 µM; IC50 [5]: > 25 µM

Which IC50 [2] does the source give for CC(=O)c1c2c(n3cccc(F)c13)C(=O)c1ncccc1C2=O here?
Its IC50 is less than 0.25 µM.

What about the IC50 [3] of the same compound?
The IC50 was 0.17 µM.

And the IC50 [4]?
The IC50 was 5.26 µM.

And the IC50 [5]?
The IC50 was 2.31 µM.

What does the source list for CCOC(=O)c1c2c(n3cccc(N)c13)C(=O)c1ncccc1C2=O?
IC50 [2]: 17.6 µM; IC50 [3]: 16.4 µM; IC50 [4]: 23.4 µM; IC50 [5]: 20.9 µM

Which IC50 [2] does the source give for CCOC(=O)c1c2c(n3cccc(Br)c13)C(=O)c1cccnc1C2=O here?
Its IC50 is 2.4 µM.

And the IC50 [3]?
Its IC50 is 11.5 µM.

And the IC50 [4]?
The IC50 was 1.1 µM.

And the IC50 [5]?
Its IC50 is 20.8 µM.

Reference: ChEMBL document CHEMBL1149845, “Synthesis, cytotoxic activities and structure-activity relationships of topoisomerase I inhibitors: indolizinoquinoline-5,12-dione derivatives” (Bioorg Med Chem, 2008)
